Reference: ChEMBL document CHEMBL4725330, “The design, synthesis and evaluation of 2-aminobenzoxazole analogues as potent and orally efficacious ChemR23 inhibitors” (Bioorg Med Chem, 2020)

Target: T1, Chemerin-like receptor 1 (Homo sapiens, UniProt Q99788)
T1 sequence (Q99788 whole entry): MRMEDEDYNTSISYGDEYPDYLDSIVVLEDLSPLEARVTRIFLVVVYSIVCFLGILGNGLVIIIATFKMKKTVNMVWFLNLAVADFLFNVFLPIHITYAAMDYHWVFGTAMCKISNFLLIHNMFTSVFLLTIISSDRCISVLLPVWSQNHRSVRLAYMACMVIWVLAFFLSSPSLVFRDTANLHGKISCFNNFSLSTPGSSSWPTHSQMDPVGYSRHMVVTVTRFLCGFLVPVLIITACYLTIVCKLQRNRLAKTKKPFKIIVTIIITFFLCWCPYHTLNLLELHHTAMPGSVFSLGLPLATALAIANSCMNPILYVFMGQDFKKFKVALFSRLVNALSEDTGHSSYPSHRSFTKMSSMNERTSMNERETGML
Assay: Inhibition of chemR23 in human CAL1 cells assessed as inhibition of chemerin-induced intracellular calcium ion concentration preincubated for 45 mins followed by human chemerin addition by FDSS6000 analysis
Format: functional, cell-based
Details: not given

First: C[C@H](c1ccc(-c2ccccc2-c2nc(=O)o[nH]2)cc1)N(CC1CC1)c1nc2c(C(=O)O)cccc2o1
Second: CCCCN(c1nc2c(C(=O)O)cccc2o1)[C@H](C)c1ccc(-c2ccccc2-c2nnn[nH]2)cc1
The IC50 of the first is 1.5-fold lower: 0.011 µM for the first, 0.017 µM for the second.

Compared with `CCCCN(c1nc2ccccc2o1)[C@H](C)c1ccc(-c2cc(C)ccc2-c2nnn[nH]2)cc1`, `CCCCN(c1nc2ccccc2o1)[C@H](C)c1ccc(-c2c(F)cccc2-c2nnn[nH]2)cc1` is 3-fold higher in IC50: 0.053 µM for the first, 0.16 µM for the second.

Going from `CCCCN(c1nc2c(-c3cccn3C)cccc2o1)[C@H](C)c1ccc(-c2ccccc2-c2nnn[nH]2)cc1` to `CCCCN(c1nc2c(-n3cccn3)cccc2o1)[C@H](C)c1ccc(-c2ccccc2-c2nnn[nH]2)cc1`, the IC50 rises from 0.13 µM to 0.33 µM (2.5-fold).

Going from `CCCCN(c1nc2c(CO)cccc2o1)[C@H](C)c1ccc(-c2ccccc2-c2nnn[nH]2)cc1` to `CCCCN(c1nc2c(C(=O)NS(C)(=O)=O)cccc2o1)[C@H](C)c1ccc(-c2ccccc2-c2nnn[nH]2)cc1`, the IC50 falls from 0.024 µM to 0.014 µM (1.7-fold).

Test system: not listed separately
Assay: Fraction unbound in cynomolgus monkey plasma at 1 mg/kg, po administered as cassette dose incubated for 16 to 24 hrs by equilibrium dialysis based LC-MS analysis
Format: ADME, organism-based, Macaca fascicularis
Details: in vivo, time 16-24 hrs
Outline: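 Monkey plasma diluted with PBS and spiked with compound at 1 µM (final DMSO 0.05% v/v) was equilibrium-dialysed against PBS (membrane MWCO 12000–14000) for 16–24 h at 37 °C in a CO2 incubator. Both sides were deproteinized with acetonitrile containing IS and analysed by LC-MS/MS. Undiluted fu,p was calculated from the diluted value using the dilution factor.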

In the case of `C[C@H](c1ccc(-c2ccccc2-c2nc(=O)o[nH]2)cc1)N(CC1CC1)c1nc2c(C(=O)O)cccc2o1`, the Fu is reported as 0.00851 fraction (unitless).
With `CCCCN(c1nc2c(CO)cccc2o1)[C@H](C)c1ccc(-c2ccccc2-c2nnn[nH]2)cc1` the Fu was 0.112 fraction (unitless).
With `CCCCN(c1nc2c(C(=O)O)cccc2o1)[C@H](C)c1ccc(-c2ccccc2-c2nnn[nH]2)cc1` the Fu was 0.0285 fraction (unitless).
In the case of `CCCCN(c1nc2c(C(=O)NS(C)(=O)=O)cccc2o1)[C@H](C)c1ccc(-c2ccccc2-c2nnn[nH]2)cc1`, the Fu is reported as 0.103 fraction (unitless).

Test system: not listed separately
Assay: Half-life in cynomolgus monkey at 1 mg/kg, po administered as cassette dose by LC-MS/MS analysis
Format: ADME, organism-based, Macaca fascicularis
Details: in vivo
Outline: (§1)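 Cassette oral dosing, 1.0 mg/kg as a suspension in 0.5% methylcellulose, to fed cynomolgus monkeys. Plasma was obtained from blood, deproteinized with ice-cold acetonitrile containing internal standard, and measured by LC/MS/MS against a calibration curve using analyte/IS peak-area ratios. Values are means of three determinations.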

`C[C@H](c1ccc(-c2ccccc2-c2nc(=O)o[nH]2)cc1)N(CC1CC1)c1nc2c(C(=O)O)cccc2o1` and `CCCCN(c1nc2c(C(=O)O)cccc2o1)[C@H](C)c1ccc(-c2ccccc2-c2nnn[nH]2)cc1` are within 1.5-fold of each other in half-life: 2.6 h for the first, 3.7 h for the second.

First: CCCCN(c1nc2c(CO)cccc2o1)[C@H](C)c1ccc(-c2ccccc2-c2nnn[nH]2)cc1
Second: CCCCN(c1nc2c(C(=O)NS(C)(=O)=O)cccc2o1)[C@H](C)c1ccc(-c2ccccc2-c2nnn[nH]2)cc1
The half-life of the first is 1.7-fold lower: 1.6 h for the first, 2.7 h for the second.

Test system: not listed separately
Assay: AUC (0 to infinity) in cynomolgus monkey at 1 mg/kg, po administered as cassette dose by LC-MS/MS analysis
Format: ADME, organism-based, Macaca fascicularis
Parameters: time infinity, route oral, dose 1 mg/kg
Details: in vivo
Outline: as §1

Compared with `C[C@H](c1ccc(-c2ccccc2-c2nc(=O)o[nH]2)cc1)N(CC1CC1)c1nc2c(C(=O)O)cccc2o1`, `CCCCN(c1nc2c(C(=O)O)cccc2o1)[C@H](C)c1ccc(-c2ccccc2-c2nnn[nH]2)cc1` is 27-fold lower in AUC(0-inf): 11600 ng·h/mL for the first, 429 ng·h/mL for the second.

`CCCCN(c1nc2c(CO)cccc2o1)[C@H](C)c1ccc(-c2ccccc2-c2nnn[nH]2)cc1` and `CCCCN(c1nc2c(C(=O)NS(C)(=O)=O)cccc2o1)[C@H](C)c1ccc(-c2ccccc2-c2nnn[nH]2)cc1` are within 1.5-fold of each other in AUC(0-inf): 20 ng·h/mL for the first, 22.2 ng·h/mL for the second.

Test system: not listed separately
Assay: Oral bioavailability in cynomolgus monkey at 1 mg/kg and 0.1 mg/kg, iv administered as cassette dose by LC-MS/MS analysis
Format: ADME, organism-based, Macaca fascicularis
Details: in vivo
Outline: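 Plasma was deproteinized with ice-cold acetonitrile containing internal standard and quantified by LC/MS/MS against a calibration curve from analyte/IS peak-area ratios. Values are means of three determinations.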

First: C[C@H](c1ccc(-c2ccccc2-c2nc(=O)o[nH]2)cc1)N(CC1CC1)c1nc2c(C(=O)O)cccc2o1
Second: CCCCN(c1nc2c(C(=O)O)cccc2o1)[C@H](C)c1ccc(-c2ccccc2-c2nnn[nH]2)cc1
The bioavailability of the first is higher: 60% for the first, 8.2% for the second.

With `CCCCN(c1nc2c(CO)cccc2o1)[C@H](C)c1ccc(-c2ccccc2-c2nnn[nH]2)cc1` the bioavailability was 0.8%.

Test system: not listed separately
Assay: Cmax in cynomolgus monkey at 1 mg/kg, po administered as cassette dose by LC-MS/MS analysis
Format: ADME, organism-based, Macaca fascicularis
Parameters: route oral, dose 1 mg/kg
Details: in vivo
Outline: as §1

Going from `C[C@H](c1ccc(-c2ccccc2-c2nc(=O)o[nH]2)cc1)N(CC1CC1)c1nc2c(C(=O)O)cccc2o1` to `CCCCN(c1nc2c(C(=O)O)cccc2o1)[C@H](C)c1ccc(-c2ccccc2-c2nnn[nH]2)cc1`, the Cmax falls from 3830 ng/mL to 115 ng/mL (33-fold).

First: CCCCN(c1nc2c(CO)cccc2o1)[C@H](C)c1ccc(-c2ccccc2-c2nnn[nH]2)cc1
Second: CCCCN(c1nc2c(C(=O)NS(C)(=O)=O)cccc2o1)[C@H](C)c1ccc(-c2ccccc2-c2nnn[nH]2)cc1
The Cmax of the first is 2.3-fold lower: 9.68 ng/mL for the first, 22.6 ng/mL for the second.
